This is an account of results in ChEMBL document CHEMBL3822391, “Synthesis and Biological Evaluation of Vitamin D3 Metabolite 20S,23S-Dihydroxyvitamin D3 and Its 23R Epimer” (J Med Chem, 2016).

As usually defined, the EC50 is the concentration needed to bring the measured effect to its halfway point. A word on the IC50: it is the point on the concentration scale where inhibition reaches its midpoint.

Activity calls are given as the source filed them. The calls are words filed in the database; no cut-off is given here.

In data set [1] the target is T1, 25-hydroxyvitamin D-1 alpha hydroxylase, mitochondrial (Mus musculus, UniProt O35084).
T1 sequence (O35084 whole entry): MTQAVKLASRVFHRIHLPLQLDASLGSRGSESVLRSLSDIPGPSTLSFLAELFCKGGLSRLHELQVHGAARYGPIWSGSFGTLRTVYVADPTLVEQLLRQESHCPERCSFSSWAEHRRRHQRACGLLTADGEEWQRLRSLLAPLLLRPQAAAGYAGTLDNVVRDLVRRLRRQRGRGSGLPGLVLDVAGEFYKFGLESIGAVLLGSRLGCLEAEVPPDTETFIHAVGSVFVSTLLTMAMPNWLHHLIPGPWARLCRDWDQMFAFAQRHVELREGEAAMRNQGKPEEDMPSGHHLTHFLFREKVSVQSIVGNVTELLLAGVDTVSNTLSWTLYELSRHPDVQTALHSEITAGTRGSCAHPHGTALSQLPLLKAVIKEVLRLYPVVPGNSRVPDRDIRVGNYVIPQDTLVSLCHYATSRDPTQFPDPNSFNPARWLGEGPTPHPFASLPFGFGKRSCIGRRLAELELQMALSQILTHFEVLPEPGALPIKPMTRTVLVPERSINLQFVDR
As to the kind of experiment: Activity of mouse CYP27B1 assessed as compound hydroxylation measured per mol of phospholipid after 3 mins by HPLC. The settings on record: 0.05 h. It is filed as ADME. Summed up: (§1)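 Substrate was incorporated into phospholipid vesicles at 0.0025–0.07 mol/mol PL and incubated 3 min with 0.1 µM mouse CYP27B1. Product was quantified by HPLC. Km and kcat came from a Michaelis–Menten fit, given as mean ± standard error of the curve fit.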

Data set [2] addresses T1, 25-hydroxyvitamin D-1 alpha hydroxylase, mitochondrial. Nature of the data set: Ratio of Kcat to Km for mouse CYP27B1 measured per mol of phospholipid after 3 mins by HPLC. It is filed as ADME. To be noted: 0.05 h. The gist of the method: as §1
The target in data set [3] is T2, Vitamin D3 receptor (Homo sapiens, UniProt P11473).
T2 sequence (P11473 whole entry): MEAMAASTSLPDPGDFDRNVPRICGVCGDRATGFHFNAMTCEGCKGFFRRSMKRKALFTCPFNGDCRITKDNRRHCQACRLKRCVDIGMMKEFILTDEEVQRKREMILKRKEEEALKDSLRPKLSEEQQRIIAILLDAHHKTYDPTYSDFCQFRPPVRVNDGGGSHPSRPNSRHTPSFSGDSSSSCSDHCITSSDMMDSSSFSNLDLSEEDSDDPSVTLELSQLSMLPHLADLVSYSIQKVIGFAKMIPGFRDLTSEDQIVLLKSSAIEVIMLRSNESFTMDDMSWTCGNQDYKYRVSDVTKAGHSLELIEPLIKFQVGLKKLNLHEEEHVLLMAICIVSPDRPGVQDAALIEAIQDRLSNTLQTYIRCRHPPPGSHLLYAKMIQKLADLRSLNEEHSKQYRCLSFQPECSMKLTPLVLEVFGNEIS
Nature of the data set: Activation of VDR in human HaCaT cells expressing lentiviral VDRE-luciferase vector assessed as VDRE-mediated transcriptional activity measured after 24 hrs by luciferase transcriptional reporter assay. It is filed as cell-based. On the technique in general: Reporter assays use an easily measured gene product as a stand-in for the process of interest.

Data set [4] has as its target T2, Vitamin D3 receptor. Nature of the data set: Activation of VDR in human Caco2 cells expressing lentiviral VDRE-luciferase vector assessed as VDRE-mediated transcriptional activity measured after 24 hrs by luciferase transcriptional reporter assay. The format is cell-based, Caco-2.
Data set [5] deals with T2, Vitamin D3 receptor. Nature of the data set: Activation of VDR in human Jurkat cells expressing lentiviral VDRE-luciferase vector assessed as VDRE-mediated transcriptional activity measured after 24 hrs by luciferase transcriptional reporter assay. It is filed as cell-based.
A short description of data set [6]: Antiinflammatory activity in DBA/1 mouse splenocytes assessed as upregulation of LAIR1 level by measuring mean fluorescence intensity at 100 nM by flow cytometry (reference value: 766 +/- 22 au). The format is functional, cell-based. The settings on record: Splenocyte. The gist of the method: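 Splenocytes from DBA/1 mice were cultured in EMEM with 9% charcoal-stripped FBS and treated overnight at 10^-7 M, with an ethanol vehicle control. Cells were stained with fluorochrome anti-CD4 and anti-LAIR1. LAIR1 mean fluorescence was read by multiparameter flow cytometry, gated on CD4 cells.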

Data set [7] can be described thus: Growth inhibition of human SK-MEL-188 cells measured after 48 hrs by MTS/PMS assay. To be noted: SK-MEL-188, 48 h. It is filed as functional.
In data set [8] the target is T3, Vitamin D3 receptor (Homo sapiens) (UniProt P11473).
T3 sequence (whole entry): T2 sequence (P11473 whole entry)
Nature of the data set: Activation of VDR in human Caco2 cells expressing lentiviral VDRE-luciferase vector assessed as VDRE-mediated transcriptional activity up to 1000 nM measured after 24 hrs by luciferase transcriptional reporter assay. It is filed as cell-based. The settings on record: Caco-2. Summed up:
(§2)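 Cells carry a lentiviral VDRE-luciferase reporter and were selected for 1 week with an extra 1.0 µg/mL puromycin. Growth media: Caco-2 in DMEM with 10% FBS; HaCaT in the same with 5% FBS; Jurkat in RPMI 1640 with 10% FBS. Cells were plated in FBS-free medium for 24 h, then given serial concentrations (final DMSO 0.1%) for 24 h. ONE-Glo luminescence was read after 5 min at room temperature. Triplicates.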

Data set [9] deals with T3, Vitamin D3 receptor (Homo sapiens). As to the kind of experiment: Activation of VDR in human HaCaT cells expressing lentiviral VDRE-luciferase vector assessed as VDRE-mediated transcriptional activity up to 1000 nM measured after 24 hrs by luciferase transcriptional reporter assay. It is filed as cell-based. The gist of the method: as §2
Data set [10] shares this target. As to the kind of experiment: Activation of VDR in human Jurkat cells expressing lentiviral VDRE-luciferase vector assessed as VDRE-mediated transcriptional activity up to 1000 nM measured after 24 hrs by luciferase transcriptional reporter assay. It is filed as cell-based. Summed up: as §2

With `C=C1CC[C@H](O)C/C1=C/C=C1\CCC[C@@]2(C)[C@H]1CC[C@@H]2[C@@](C)(O)C[C@H](O)CC(C)C`, the Km in data set [1] was found to be 2.3 ×10⁻³ mol/mol. Besides, the Kcat/Km in data set [2] came to 5087. In addition, the EC50 was 484 nM at Vitamin D3 receptor [3], 562 nM on Vitamin D3 receptor [4] and 653 nM on Vitamin D3 receptor [5]. For the same compound, the Flu intensity in [6] is 1480 a.u. In [7], this compound displayed an IC50 of 0.01 nM.
Consider `C=C1/C(=C\C=C2/CCC[C@]3(C)[C@@H]([C@H](C)OCCC(C)(C)O)CC[C@@H]23)C[C@@H](O)C[C@@H]1O` [MAXACALCITOL], for which the EC50 is 160 nM at Vitamin D3 receptor [3], 144 nM at Vitamin D3 receptor [4] and 0.855 nM at Vitamin D3 receptor [5]. Moreover, the Flu intensity in data set [6] amounted to 1480 a.u.
For the compound `C=C1CC[C@H](O)C/C1=C/C=C1\CCC[C@@]2(C)[C@H]1CC[C@@H]2[C@@](C)(O)C[C@@H](O)CC(C)C`, the Km in data set [1] is reported as 5.2 ×10⁻³ mol/mol. Further, the Kcat/Km in data set [2] was determined as 4731. The Flu intensity in data set [6] amounted to 1480 a.u. The same compound came in with an IC50 in data set [7] of 0.01 nM. Besides, the result in data set [8], in data set [9] and in data set [10] was inactive.
On to `C=C1/C(=C\C=C2/CCC[C@]3(C)[C@@H]([C@H](C)CCCC(C)(C)O)CC[C@@H]23)C[C@@H](O)C[C@@H]1O`, for which the Flu intensity in data set [6] came out at 1360 a.u.
As to `C=C1/C(=C\C=C2/CCC[C@@]3(C)[C@H]2CC[C@@H]3[C@@](C)(O)C[C@@H](O)CC(C)C)C[C@@H](O)C[C@@H]1O`, the values for the EC50 on Vitamin D3 receptor [3], on Vitamin D3 receptor [4] and at Vitamin D3 receptor [5] were 175 nM, 241 nM and 203 nM, respectively. Also, the Flu intensity in [6] turned out to be 1480 a.u. This compound also returned an IC50 in data set [7] of 0.01 nM.
`C=C1/C(=C\C=C2/CCC[C@@]3(C)[C@H]2CC[C@@H]3[C@@](C)(O)C[C@H](O)CC(C)C)C[C@@H](O)C[C@@H]1O`: the EC50 came out at 117 nM on Vitamin D3 receptor [3], 172 nM at Vitamin D3 receptor [4] and 30.6 nM at Vitamin D3 receptor [5]. In addition, in data set [6], the Flu intensity amounted to 1480 a.u. In addition, the IC50 in data set [7] was found to be 0.01 nM.
